Measurements: ChEMBL document CHEMBL3232830, “Effect of prime-site sequence of retro-inverso-modified HTLV-1 protease inhibitor” (Bioorg Med Chem, 2014)
Starred links: 1 amine or outer side, 2 acyl side, 3 side chain; linkers in the order of their positions; H or OH if unused. Non-standard residues stand in square brackets, D forms with d. Residues, ends and D or L forms follow the SMILES beside them. *: point of attachment. X1 = CC(C)C[C@H](C(=O)[*:2])[C@H](O)C[C@H]1CCCN1[*:1]; CO = O=C([*:1])[*:2]; NHBn = c1ccc(CN*)cc1

target: Protease (Human T-cell leukemia virus type I, UniProt Q82134, L40I/C90A/C109A); assay: (§1) Inhibition of HTLV-1 protease L40I/C90A/C109A mutant using dodecapeptide as substrate by HPLC analysis
Sequence (Q82134 entry or part of it L40I/C90A/C109A): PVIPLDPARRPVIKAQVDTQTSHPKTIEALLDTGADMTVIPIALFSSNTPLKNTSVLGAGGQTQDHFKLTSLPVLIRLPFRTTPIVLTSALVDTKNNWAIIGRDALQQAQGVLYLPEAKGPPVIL
Procedure, shortened: (§2)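 Synthetic mutant HTLV-1 protease at 5.6 nM, with a dodecapeptide substrate, in 0.5 M sodium acetate pH 5.6 containing 10% glycerol, 10 mM DTT and 4 M NaCl. Loss of substrate during incubation followed by reversed-phase HPLC (C18, 10–40% CH3CN gradient over 30 min in 0.1% TFA). IC50 from a sigmoidal dose–response curve; assay run three times.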

`CC[C@@H](C)[C@@H](NC(=O)[C@@H](CC(C)C)[C@H](O)C[C@H]1CCCN1)C(=O)N[C@@H](C(=O)N1CCC[C@@H]1C(=O)N1CCC[C@@H]1C(N)=O)C(C)C` was tested, and the IC50 was “Not Active”.

target: Protease (Human T-cell leukemia virus type I, UniProt Q82134, C109A/C90A/L40I); assay: as §1; procedure, shortened: as §2
Sequence (Q82134 entry or part of it C109A/C90A/L40I): as the sequence (Q82134 entry or part of it L40I/C90A/C109A) above

Point of comparison: `CC[C@@H](C)[C@@H](NC(=O)[C@@H](CC(C)C)[C@H](O)C[C@H]1CCCN1C(=O)C(C)(C)C)C(=O)N[C@@H](C(=O)N1CCC[C@@H]1C(=O)N1CCC[C@@H]1C(N)=O)C(C)C`, IC50 1000 µM. Against it:
- CC[C@@H](C)[C@@H](NC(=O)[C@@H](CC(C)C)[C@H](O)C[C@H]1CCCN1C(=O)c1ccccc1)C(=O)N[C@@H](C(=O)N1CCC[C@@H]1C(=O)N1CCC[C@@H]1C(N)=O)C(C)C — within 1.5-fold, 1100 µM
- CC[C@@H](C)[C@@H](NC(=O)[C@@H](CC(C)C)[C@H](O)C[C@H]1CCCN1C(=O)/C=C/c1ccccc1)C(=O)N[C@@H](C(=O)N1CCC[C@@H]1C(=O)N1CCC[C@@H]1C(N)=O)C(C)C — 3.4-fold lower, 290 µM
- CC[C@@H](C)[C@@H](NC(=O)[C@@H](CC(C)C)[C@H](O)C[C@H]1CCCN1C(=O)CCC(C)C)C(=O)N[C@@H](C(=O)N1CCC[C@@H]1C(=O)N1CCC[C@@H]1C(N)=O)C(C)C — 1.9-fold lower, 520 µM
- CC[C@@H](C)[C@@H](N)C(=O)N1CCC[C@@H]1C[C@@H](O)[C@H](CC(C)C)C(=O)N[C@@H](C(=O)N[C@@H](C(=O)N1CCC[C@@H]1C(=O)N1CCC[C@@H]1C(N)=O)C(C)C)[C@H](C)CC — 1.5-fold higher, 1500 µM
- CC[C@@H](C)[C@@H](NC(=O)[C@@H](CC(C)C)[C@H](O)C[C@H]1CCCN1C(=O)NCc1ccccc1)C(=O)N[C@@H](C(=O)N1CCC[C@@H]1C(=O)N1CCC[C@@H]1C(N)=O)C(C)C ({NHBn-CO}-[X1][dI][dV][dP][dP]-NH2) — 6.2-fold lower, 160 µM
- CC[C@@H](C)[C@@H](NC(=O)[C@@H](CC(C)C)[C@H](O)C[C@H]1CCCN1C(=O)[C@H](NC(=O)[C@H](N)CCC(N)=O)[C@H](C)CC)C(=O)N[C@@H](C(=O)N1CCC[C@@H]1C(=O)N1CCC[C@@H]1C(N)=O)C(C)C — 2-fold higher, 2000 µM
- CC[C@@H](C)[C@@H](NC(=O)[C@@H](CC(C)C)[C@H](O)C[C@H]1CCCN1C(=O)[C@H](NC(C)=O)[C@H](C)CC)C(=O)N[C@@H](C(=O)N1CCC[C@@H]1C(=O)N1CCC[C@@H]1C(N)=O)C(C)C (Ac-[dI][X1][dI][dV][dP][dP]-NH2) — 9.1-fold lower, 110 µM
- CC[C@@H](C)[C@@H](NC(=O)[C@@H](CC(C)C)[C@H](O)C[C@H]1CCCN1C(=O)CCc1ccccc1)C(=O)N[C@@H](C(=O)N1CCC[C@@H]1C(=O)N1CCC[C@@H]1C(N)=O)C(C)C — 6.2-fold lower, 160 µM
- CCCC(CCC)C(=O)N1CCC[C@@H]1C[C@@H](O)[C@H](CC(C)C)C(=O)N[C@@H](C(=O)N[C@@H](C(=O)N1CCC[C@@H]1C(=O)N1CCC[C@@H]1C(N)=O)C(C)C)[C@H](C)CC — 2.4-fold lower, 420 µM
- CC[C@@H](C)[C@@H](NC(=O)[C@@H](CC(C)C)[C@H](O)C[C@H]1CCCN1C(=O)OCc1ccccc1)C(=O)N[C@@H](C(=O)N1CCC[C@@H]1C(=O)N1CCC[C@@H]1C(N)=O)C(C)C — 2.6-fold lower, 380 µM
